Results as given in ChEMBL document CHEMBL5380865, “Linearization of the Brevicidine and Laterocidine Lipopeptides Yields Analogues That Retain Full Antibacterial Activity” (J Med Chem, 2023).
Converted amounts (≈) assume the structure as drawn. Where a SMILES comes first, the peptide text is derived from it. [ ]: non-standard residue; d: D form. The star is where a group is joined. ξ: configuration not given here. Octanoyl(7-Me) = CC(C)CCCCCC(=O)*; Hexanoyl(4ξ-Me) = CCC(C)CCC(=O)*; dOrn = NCCC[C@@H](N)C(=O)O; Orn = NCCC[C@H](N)C(=O)O; Dap = NC[C@H](N)C(=O)O; Alloc = C=CCOC(=O)*

Assays:
Klebsiella pneumoniae = test: Antibacterial activity Klebsiella pneumoniae ATCC 13883 assessed as inhibition of visible bacterial growth incubated for 18 hrs by microbroth dilution assay; assay type: functional
How it was run: (§1)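 CLSI broth microdilution. Strains streaked from glycerol stocks onto blood agar (16 h, 37 °C); single colonies grown in TSB at 37 °C, 220 rpm, to OD600 about 0.5. Diluted in MHB to 2 × 10^5 CFU/mL and mixed 1:1 with compounds serially diluted in MHB from DMSO stocks (colistin from water stocks), polypropylene plates. Sealed, 18 h at 37 °C, 600 rpm. MIC taken as lowest concentration preventing visible growth, three technical replicates.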

Acinetobacter baumannii = test: Antibacterial activity Acinetobacter baumannii ATCC 17961 assessed as inhibition of visible bacterial growth incubated for 18 hrs by microbroth dilution assay; assay type: functional; how it was run: as §1
Escherichia coli [1] = test: Antibacterial activity Escherichia coli ATCC 25922 assessed as inhibition of visible bacterial growth incubated for 18 hrs by microbroth dilution assay; assay type: functional; how it was run: as §1
Pseudomonas aeruginosa = test: Antibacterial activity Pseudomonas aeruginosa PAO1 assessed as inhibition of visible bacterial growth incubated for 18 hrs by microbroth dilution assay; assay type: functional
How it was run: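 CLSI broth microdilution. Colonies from blood agar (16 h, 37 °C) grown in TSB at 37 °C, 220 rpm, to OD600 about 0.5, then diluted in MHB to 2 × 10^5 CFU/mL. Added to DMSO-stock compounds serially diluted in MHB in polypropylene plates. Sealed, 18 h at 37 °C, 600 rpm. MIC = lowest concentration with no visible growth; three technical replicates.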

Staphylococcus aureus = test: Antibacterial activity Staphylococcus aureus USA300 assessed as inhibition of visible bacterial growth incubated for 18 hrs by microbroth dilution assay; assay type: functional; how it was run: as §1
Escherichia coli [2] = test: Antibacterial activity Escherichia coli MCR-1 assessed as inhibition of visible bacterial growth incubated for 18 hrs by microbroth dilution assay; assay type: functional
How it was run: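 Colistin-resistant E. coli 25922 carrying MCR-1, grown from glycerol stock in kanamycin-supplemented TSB for 16 h at 37 °C, 220 rpm. Diluted 100-fold in kanamycin-supplemented TSB and grown to OD600 about 0.5, then diluted in MHB to 2 × 10^5 CFU/mL. Combined 1:1 with MHB serial dilutions of compounds. Sealed, 18 h at 37 °C, 600 rpm; lowest concentration without visible growth, triplicate technical replicates.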

[3] = Hemolytic activity in sheep red blood cell assessed as hemolysis at 1 to 128 ug/ml incubated for 1 hrs relative to control; assay type: toxicity, cell-based, Ovis aries, Erythrocyte; details: sheep red blood cells (erythrocytes), at 1 to 128 µg/mL, dose 1-128 µg/ml, read-out: Activity
How it was run: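 Defibrinated sheep erythrocytes washed five times in PBS with 0.002% Tween20 and normalized so the Triton control reads 2.5–3.0 at 415 nm. Mixed 1:1 with compound serial dilutions (128–1 μg/mL) and incubated 1 h at 37 °C, 500 rpm. Supernatant A415 is background-corrected with buffer and expressed as percent of 0.1% Triton X-100 (final). Run in triplicate.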

Row | SMILES | MIC (Klebsiella pneumoniae) [µg/mL] | MIC (Acinetobacter baumannii) [µg/mL] | MIC (Escherichia coli [1]) [µg/mL] | MIC (Pseudomonas aeruginosa) [µg/mL] | MIC (Staphylococcus aureus) [µg/mL] | MIC (Escherichia coli [2]) [µg/mL] | hemolysis at 1 h [3] [%]
1 | CCC(C)CCC(=O)N[C@H](C)C(=O)N[C@H](Cc1ccc(O)cc1)C(=O)N[C@H](Cc1c[nH]c2ccccc12)C(=O)N[C@H](CCCN)C(=O)N[C@@H](CCCN)C(=O)NCC(=O)N[C@H](CCCN)C(=O)N[C@@H](Cc1c[nH]c2ccccc12)C(=O)N[C@H](C(=O)N[C@H](C(=O)NCC(=O)N[C@@H](CO)C(N)=O)[C@@H](C)CC)[C@@H](C)O (stereo partly specified) ({Hexanoyl(4ξ-Me)}-[dA][dY][dW][dOrn][Orn]G[dOrn]WTIGS-NH2) | 16 (≈ 10.7 µM) | 8 (≈ 5.36 µM) | 16 (≈ 10.7 µM) | 8 (≈ 5.36 µM) | > 32 | 16 (≈ 10.7 µM) | 
2 | CCC(C)CCC(=O)N[C@H](CC(N)=O)C(=O)N[C@H](C)C(=O)N[C@H](Cc1c[nH]c2ccccc12)C(=O)N[C@H](CCCN)C(=O)N[C@@H](CCCN)C(=O)NCC(=O)N[C@H](CCCN)C(=O)N[C@@H](Cc1c[nH]c2ccccc12)C(=O)N[C@H](C(=O)N[C@H](C(=O)NCC(=O)N[C@@H](CO)C(N)=O)[C@@H](C)CC)[C@@H](C)O (stereo partly specified) ({Hexanoyl(4ξ-Me)}-[dN][dA][dW][dOrn][Orn]G[dOrn]WTIGS-NH2) | > 32 | > 32 | > 32 | 16 (≈ 11.1 µM) | > 32 | > 32 | 
3 | CCC(C)CCC(=O)N[C@H](CC(N)=O)C(=O)N[C@H](Cc1ccc(O)cc1)C(=O)N[C@H](C)C(=O)N[C@H](CCCN)C(=O)N[C@@H](CCCN)C(=O)NCC(=O)N[C@H](CCCN)C(=O)N[C@@H](Cc1c[nH]c2ccccc12)C(=O)N[C@H](C(=O)N[C@H](C(=O)NCC(=O)N[C@@H](CO)C(N)=O)[C@@H](C)CC)[C@@H](C)O (stereo partly specified) ({Hexanoyl(4ξ-Me)}-[dN][dY][dA][dOrn][Orn]G[dOrn]WTIGS-NH2) | > 32 | > 32 | > 32 | 32 (≈ 22.5 µM) | > 32 | > 32 | 
4 | CCC(C)CCC(=O)N[C@H](CC(N)=O)C(=O)N[C@H](Cc1ccc(O)cc1)C(=O)N[C@H](Cc1c[nH]c2ccccc12)C(=O)N[C@H](CCCN)C(=O)N[C@@H](C)C(=O)NCC(=O)N[C@H](CCCN)C(=O)N[C@@H](Cc1c[nH]c2ccccc12)C(=O)N[C@H](C(=O)N[C@H](C(=O)NCC(=O)N[C@@H](CO)C(N)=O)[C@@H](C)CC)[C@@H](C)O (stereo partly specified) ({Hexanoyl(4ξ-Me)}-[dN][dY][dW][dOrn]AG[dOrn]WTIGS-NH2) | > 32 | > 32 | > 32 | 32 (≈ 21.4 µM) | > 32 | > 32 | 
5 | CCC(C)CCC(=O)N[C@H](CC(N)=O)C(=O)N[C@H](Cc1ccc(O)cc1)C(=O)N[C@H](Cc1c[nH]c2ccccc12)C(=O)N[C@H](CCCN)C(=O)N[C@@H](CCCN)C(=O)N[C@@H](C)C(=O)N[C@H](CCCN)C(=O)N[C@@H](Cc1c[nH]c2ccccc12)C(=O)N[C@H](C(=O)N[C@H](C(=O)NCC(=O)N[C@@H](CO)C(N)=O)[C@@H](C)CC)[C@@H](C)O (stereo partly specified) ({Hexanoyl(4ξ-Me)}-[dN][dY][dW][dOrn][Orn]A[dOrn]WTIGS-NH2) | > 32 | 32 (≈ 20.6 µM) | 32 (≈ 20.6 µM) | 32 (≈ 20.6 µM) | > 32 | 32 (≈ 20.6 µM) | 
6 | CCC(C)CCC(=O)N[C@H](CC(N)=O)C(=O)N[C@H](Cc1ccc(O)cc1)C(=O)N[C@H](Cc1c[nH]c2ccccc12)C(=O)N[C@H](CCCN)C(=O)N[C@@H](CCCN)C(=O)NCC(=O)N[C@H](C)C(=O)N[C@@H](Cc1c[nH]c2ccccc12)C(=O)N[C@H](C(=O)N[C@H](C(=O)NCC(=O)N[C@@H](CO)C(N)=O)[C@@H](C)CC)[C@@H](C)O (stereo partly specified) ({Hexanoyl(4ξ-Me)}-[dN][dY][dW][dOrn][Orn]G[dA]WTIGS-NH2) | > 32 | 16 (≈ 10.7 µM) | > 32 | 32 (≈ 21.4 µM) | > 32 | > 32 | 
7 | CCC(C)CCC(=O)N[C@H](CC(N)=O)C(=O)N[C@H](Cc1ccc(O)cc1)C(=O)N[C@H](Cc1c[nH]c2ccccc12)C(=O)N[C@H](CCCN)C(=O)N[C@@H](CCCN)C(=O)NCC(=O)N[C@H](CCCN)C(=O)N[C@@H](Cc1c[nH]c2ccccc12)C(=O)N[C@@H](CC(=O)O)C(=O)N[C@H](C(=O)NCC(N)=O)[C@@H](C)CC (stereo partly specified) ({Hexanoyl(4ξ-Me)}-[dN][dY][dW][dOrn][Orn]G[dOrn]WDIG-NH2) |  |  | > 32 |  |  | > 32 | 
8 | CC[C@H](C)[C@H](NC(=O)[C@@H](NC(=O)[C@H](Cc1c[nH]c2ccccc12)NC(=O)[C@@H](CCCN)NC(=O)CNC(=O)[C@H](C)NC(=O)[C@@H](CCCN)NC(=O)[C@@H](Cc1c[nH]c2ccccc12)NC(=O)[C@@H](Cc1ccc(O)cc1)NC(=O)[C@@H](CO)NC(=O)CCCCCC(C)C)[C@@H](C)O)C(=O)N[C@@H](CC(N)=O)C(=O)NCC(=O)NCC(N)=O ({Octanoyl(7-Me)}-[dS][dY][dW][dOrn]AG[dOrn]WTINGG-NH2) |  |  |  |  |  | > 32 | 
9 | CC[C@H](C)[C@H](NC(=O)[C@@H](NC(=O)[C@H](Cc1c[nH]c2ccccc12)NC(=O)[C@@H](CCCN)NC(=O)[C@H](C)NC(=O)[C@H](CCCN)NC(=O)[C@@H](CCCN)NC(=O)[C@@H](Cc1c[nH]c2ccccc12)NC(=O)[C@@H](Cc1ccc(O)cc1)NC(=O)[C@@H](CO)NC(=O)CCCCCC(C)C)[C@@H](C)O)C(=O)N[C@@H](CC(N)=O)C(=O)NCC(=O)NCC(N)=O ({Octanoyl(7-Me)}-[dS][dY][dW][dOrn][Orn]A[dOrn]WTINGG-NH2) |  |  | 4 (≈ 2.45 µM) |  |  |  | 
10 | CC(C)CCCCCC(=O)N[C@H](CO)C(=O)N[C@H](Cc1ccc(O)cc1)C(=O)N[C@H](Cc1c[nH]c2ccccc12)C(=O)N[C@H](CCCN)C(=O)N[C@@H](CCCN)C(=O)NCC(=O)N[C@H](CCCN)C(=O)N[C@@H](Cc1c[nH]c2ccccc12)C(=O)N[C@H](C(N)=O)[C@@H](C)O ({Octanoyl(7-Me)}-[dS][dY][dW][dOrn][Orn]G[dOrn]WT-NH2) |  |  | > 32 |  |  |  | < 0.1
11 | CC[C@H](C)[C@H](NC(=O)[C@@H](NC(=O)[C@H](Cc1c[nH]c2ccccc12)NC(=O)[C@@H](CCCN)NC(=O)CNC(=O)[C@H](CCCN)NC(=O)[C@@H](CCCN)NC(=O)[C@@H](Cc1c[nH]c2ccccc12)NC(=O)[C@@H](Cc1ccc(O)cc1)NC(=O)[C@@H](CO)NC(=O)CCCCCC(C)C)[C@@H](C)O)C(=O)N[C@@H](CC(N)=O)C(=O)NCC(=O)NCC(=O)O ({Octanoyl(7-Me)}-[dS][dY][dW][dOrn][Orn]G[dOrn]WTINGG-OH) |  |  |  |  |  |  | < 0.1
12 | C=CCOC(=O)NC[C@H](NC(=O)[C@H](Cc1c[nH]c2ccccc12)NC(=O)[C@@H](CCCN)NC(=O)CNC(=O)[C@H](CCCN)NC(=O)[C@@H](CCCN)NC(=O)[C@@H](Cc1c[nH]c2ccccc12)NC(=O)[C@@H](Cc1ccc(O)cc1)NC(=O)[C@@H](CO)NC(=O)CCCCCC(C)C)C(=O)N[C@H](C(=O)N[C@@H](CC(N)=O)C(=O)NCC(=O)NCC(N)=O)[C@@H](C)CC ({Octanoyl(7-Me)}-[dS][dY][dW][dOrn][Orn]G[dOrn]W[Dap](Alloc)INGG-NH2) |  |  |  |  |  |  | < 0.1
13 | CC[C@H](C)[C@H](NC(=O)[C@H](CN)NC(=O)[C@H](Cc1c[nH]c2ccccc12)NC(=O)[C@@H](CCCN)NC(=O)CNC(=O)[C@H](CCCN)NC(=O)[C@@H](CCCN)NC(=O)[C@@H](Cc1c[nH]c2ccccc12)NC(=O)[C@@H](Cc1ccc(O)cc1)NC(=O)[C@@H](CO)NC(=O)CCCCCC(C)C)C(=O)N[C@@H](CC(N)=O)C(=O)NCC(=O)NCC(N)=O ({Octanoyl(7-Me)}-[dS][dY][dW][dOrn][Orn]G[dOrn]W[Dap]INGG-NH2) |  |  |  | 18 (≈ 11.2 µM) |  |  | < 0.1
